Test results reported in ChEMBL document CHEMBL4130464, “Cytotoxic Prenylated Stilbenes Isolated from Macaranga tanarius” (J Nat Prod, 2017).
pEC50: −log10 of the molar value. Non-standard residues stand in square brackets, D forms with d. Residues, ends and D or L forms follow the SMILES beside them. *: point of attachment. Dolaproine = CO[C@@H]([C@@H]1CCCN1)[C@@H](C)C(=O)O; Dil = CC[C@H](C)[C@H](NC)[C@@H](CC(=O)O)OC; X1 = C[C@@H](N*)[C@@H](O)c1ccccc1; NMeV = CN[C@H](C(=O)O)C(C)C

Columns and labels:
[1] = tested on: U-87 MG; test: Antiproliferative activity against human U87 cells after 72 hrs by MTS assay; format: functional, cell-based, U-87MG ATCC
In short: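 U87 human glioblastoma cells (ATCC) kept in DMEM with 10% FCS and 1% glutamine at 37 °C, 5% CO2. Seeded at 2.5 × 10^3 cells/well, exposed after 24 h to compounds at 1 and 10 μM final for 72 h. […] added 2 h before reading absorbance at 490 nm. Percent cytotoxicity index (treated/control OD490 × 100) from three experiments.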

[2] = tested on: A549; test: Antiproliferative activity against human A549 cells after 72 hrs by MTS assay; format: functional, cell-based; conditions: A549, 72 h
In short: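 A549 human lung cancer cells (ATCC) grown in RPMI 1640 with 10% FCS and 1% glutamine at 37 °C, 5% CO2. Cells seeded at 2.5 × 10^3 per well and cultured 24 h, then treated at 1 and 10 μM final for 72 h. […] added for 2 h, absorbance read at 490 nm. Cytotoxicity index (OD490treated/OD490control × 100) taken from three experiments.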

SMILES | pEC50 [1] | pEC50 [2]
CC(C)=CCC/C(C)=C/CC/C(C)=C/Cc1c(O)cc(/C=C/c2ccc(O)c(O)c2)cc1O | 7.60 | < 5.00
CC(C)=CCc1c(O)cc(/C=C/c2cc(O)c(O)c(C/C=C(\C)CCC(O)C(C)(C)O)c2)cc1O (stereo not drawn) | 7.00 | < 5.00
CC(C)=CCc1c(O)cc(/C=C/c2cc(O)c3c(c2)C[C@@H]2C(C)(C)[C@H](O)C[C@H](O)[C@@]2(C)O3)cc1O | 7.30 | < 5.00
CC(C)=CCC/C(C)=C/Cc1cc(/C=C/c2cc(O)c3c(c2)OC(C)(C)[C@@H](O)C3)cc(O)c1O | 6.60 | 6.14
CC[C@H](C)[C@@H]([C@@H](CC(=O)N1CCC[C@H]1[C@H](OC)[C@@H](C)C(=O)N[C@H](C)[C@@H](O)c1ccccc1)OC)N(C)C(=O)[C@@H](NC(=O)[C@@H](NC)C(C)C)C(C)C (H-[NMeV]V[Dil][Dolaproine]-X1) | 9.70 | 9.30
COc1cc(/C=C/c2cc(O)c(CC=C(C)C)c(O)c2)cc2c1O[C@]1(C)C[C@@H](O)[C@@H](O)C(C)(C)[C@H]1C2 [SCHWEINFURTHIN E] | 6.70 | 6.59
COc1cc(/C=C/c2cc(O)c(CC=C(C)C)c(O)c2)cc2c1O[C@]1(C)CC[C@@H](O)C(C)(C)[C@H]1C2 [SCHWEINFURTHIN F] | 6.62 | 5.82
CC(C)=CCc1c(O)cc(/C=C/c2cc(O)c3c(c2)C[C@@H]2C(C)(C)[C@H](O)CC[C@@]2(C)O3)cc1O [SCHWEINFURTHIN G] | 7.35 | 6.10
CC(C)=CCc1c(O)cc(/C=C/c2cc(O)c3c(c2)C[C@@H]2C(C)(C)[C@H](O)[C@H](O)C[C@@]2(C)O3)cc1O [VEDELIANIN] | 7.52 | 6.72

Second part, the compound after the results:

pEC50 [1] | pEC50 [2] | SMILES
6.30 | < 5.00 | C/C(=C\Cc1cc(/C=C/c2cc(O)c3c(c2)OC(C)(C)[C@@H](O)C3)cc(O)c1O)CCC(O)C(C)(C)O (stereo partly drawn)
< 5.00 | < 5.00 | CC(C)=CCC/C(C)=C/Cc1cc(/C=C/c2cc(O)cc(Oc3ccc4c(c3)O[C@H](c3ccc(C/C=C(\C)CCC=C(C)C)c(O)c3O)[C@@H]4O)c2)cc(O)c1O
5.15 | < 5.00 | COc1cc(/C=C/c2cc(O)c(CC=C(C)C)c(O)c2)cc(C/C=C(\C)CCC=C(C)C)c1O
6.35 | 6.62 | CC(C)=CCC[C@]1(C)Oc2c(O)cc(/C=C/c3cc(O)c4c(c3)OC(C)(C)C(O)C4)cc2C[C@@H]1O (stereo partly drawn)
5.27 | 5.15 | CC(C)=CCC/C(C)=C/Cc1cc(/C=C/c2cc(O)c(CC=C(C)C)c(O)c2)cc(O)c1O [MAPPAIN]
